ChEMBL document CHEMBL3804761, “Synthesis of a stable and orally bioavailable englerin analogue” (Bioorg Med Chem Lett, 2016)

Legend:
Assay type in all cases: functional
[1] = Growth inhibition of human SF295 cells assessed as cell growth at 10 uM incubated for 48 hrs by sulforhodamine B assay relative to control; settings: SF-295, 48 h, read-out: Activity
In short: (§1)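 Run in the standard NCI 60-cell-line screen. Cells were exposed to drug for two days, and the read-out was sulforhodamine B staining. Compound was tested at a single final concentration of 10 µM in every line, and results are reported as growth percent.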

[2] = Growth inhibition of human OVCAR3 cells assessed as cell growth at 10 uM incubated for 48 hrs by sulforhodamine B assay relative to control; settings: OVCAR-3, 48 h, read-out: Activity; in short: as §1
[3] = Growth inhibition of human RPMI8226 cells assessed as cell growth at 10 uM incubated for 48 hrs by sulforhodamine B assay relative to control; settings: RPMI-8226, 48 h, read-out: Activity; in short: as §1
[4] = Growth inhibition of human SNB75 cells assessed as cell growth at 10 uM incubated for 48 hrs by sulforhodamine B assay relative to control; settings: SNB-75, 48 h, read-out: Activity; in short: as §1
[5] = Growth inhibition of human SF268 cells assessed as cell growth at 10 uM incubated for 48 hrs by sulforhodamine B assay relative to control; settings: SF-268, 48 h, read-out: Activity; in short: as §1
[6] = Growth inhibition of human SF539 cells assessed as cell growth at 10 uM incubated for 48 hrs by sulforhodamine B assay relative to control; settings: SF-539, 48 h, read-out: Activity
In short: (§2)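 Single-dose screen in the NCI 60-cell-line panel at one final concentration of 10 µM. Two-day drug exposure with a sulforhodamine B endpoint. Values are growth percent for each cell line.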

[7] = Growth inhibition of human HCT15 cells assessed as cell growth at 10 uM incubated for 48 hrs by sulforhodamine B assay relative to control; settings: HCT-15, 48 h, read-out: Activity; in short: as §1
[8] = Growth inhibition of human PC3 cells assessed as cell growth at 10 uM incubated for 48 hrs by sulforhodamine B assay relative to control; settings: PC-3, 48 h, read-out: Activity; in short: as §1
[9] = Growth inhibition of human HL-60(TB) cells assessed as cell growth at 10 uM incubated for 48 hrs by sulforhodamine B assay relative to control; settings: HL-60, 48 h, read-out: Activity; in short: as §2
[10] = Growth inhibition of human HOP92 cells assessed as cell growth at 10 uM incubated for 48 hrs by sulforhodamine B assay relative to control; settings: HOP-92, 48 h, read-out: Activity; in short: as §2
A498 = assay: Growth inhibition of human A498 cells assessed as cell growth at 10 uM incubated for 48 hrs by sulforhodamine B assay relative to control; settings: A498, 48 h, read-out: Activity
[11] = Growth inhibition of human BT549 cells assessed as cell growth at 10 uM incubated for 48 hrs by sulforhodamine B assay relative to control; settings: BT-549, 48 h, read-out: Activity; in short: as §1
ACHN = assay: Growth inhibition of human ACHN cells assessed as cell growth at 10 uM incubated for 48 hrs by sulforhodamine B assay relative to control; settings: read-out: Activity; in short: as §1
CCRF-CEM [12] = assay: Growth inhibition of human CCRF-CEM cells assessed as cell growth at 10 uM incubated for 48 hrs by sulforhodamine B assay relative to control; settings: read-out: Activity; in short: as §2
NCI-H460 = assay: Growth inhibition of human NCI-H460 cells assessed as cell growth at 10 uM incubated for 48 hrs by sulforhodamine B assay relative to control; settings: NCI-H460, 48 h, read-out: Activity; in short: as §1
[13] = Growth inhibition of human HOP62 cells assessed as cell growth at 10 uM incubated for 48 hrs by sulforhodamine B assay relative to control; settings: HOP-62, 48 h, read-out: Activity; in short: as §1
[14] = Growth inhibition of human RPMI8226 cells incubated for 48 hrs by sulforhodamine B assay; settings: RPMI-8226, 48 h
In short: (§3)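 NCI 60-cell-line panel, standard protocol. Cells exposed to compound for two days, growth read by sulforhodamine B staining. Tested at five 10-fold dilutions, top concentration 100 µM, to give dose-response curves.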

SK-MEL-28 = assay: Growth inhibition of human SK-MEL-28 cells incubated for 48 hrs by sulforhodamine B assay; settings: SK-MEL-28, 48 h; in short: as §3
MDA-MB-435 = assay: Growth inhibition of human MDA-MB-435 cells incubated for 48 hrs by sulforhodamine B assay; settings: MDA-MB-435, 48 h; in short: as §3
[15] = Growth inhibition of human HCT116 cells incubated for 48 hrs by sulforhodamine B assay; settings: HCT-116, 48 h; in short: as §3
CCRF-CEM [16] = assay: Growth inhibition of human CCRF-CEM cells incubated for 48 hrs by sulforhodamine B assay; in short: as §3
[17] = Growth inhibition of human IGROV1 cells incubated for 48 hrs by sulforhodamine B assay; settings: IGROV-1, 48 h; in short: as §3
[18] = Growth inhibition of human SNB19 cells incubated for 48 hrs by sulforhodamine B assay; settings: SNB-19, 48 h
In short: (§4)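 Tested in the standard NCI 60-cell-line protocol with two-day drug exposure and a sulforhodamine B endpoint. Compounds were first screened at a single final concentration of 10 µM, reported as growth percent. They were then run as five 10-fold dilutions starting from a high concentration of 100 µM to give dose-response curves.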

[19] = Growth inhibition of human SF295 cells incubated for 48 hrs by sulforhodamine B assay; settings: SF-295, 48 h; in short: as §3
HT-29 = assay: Growth inhibition of human HT-29 cells incubated for 48 hrs by sulforhodamine B assay; settings: HT-29, 48 h; in short: as §3
NCI-H322M = assay: Growth inhibition of human NCI-H322M cells incubated for 48 hrs by sulforhodamine B assay; in short: as §3
K562 = assay: Growth inhibition of human K562 cells incubated for 48 hrs by sulforhodamine B assay; settings: K562, 48 h; in short: as §3
[20] = Growth inhibition of human SNB75 cells incubated for 48 hrs by sulforhodamine B assay; settings: SNB-75, 48 h; in short: as §4
[21] = Growth inhibition of human DU145 cells incubated for 48 hrs by sulforhodamine B assay; settings: DU-145, 48 h; in short: as §3
T47D = assay: Growth inhibition of human T47D cells incubated for 48 hrs by sulforhodamine B assay; in short: as §4
[22] = read-out: pLC50 (the source's name) (converted)

CC(C)[C@@]12C[C@@H](NC(=O)CF)[C@@](C)(O1)[C@@H]1CC[C@@H](C)[C@H]1[C@@H]2OC(=O)/C=C/c1ccccc1
growth at 10 µM [1]: 105%
growth at 10 µM [2]: 115%
growth at 10 µM [3]: 94.3%
growth at 10 µM [4]: 87.9%
growth at 10 µM [5]: 97.7%
growth at 10 µM [6]: 87.9%
growth at 10 µM [7]: 103%
growth at 10 µM [8]: 84%
growth at 10 µM [9]: 105%
growth at 10 µM [10]: 75.8%
growth at 10 µM (A498): 83%
growth at 10 µM [11]: 111%
growth at 10 µM (ACHN): 105%
growth at 10 µM (CCRF-CEM [12]): 88.6%
growth at 10 µM (NCI-H460): 104%
growth at 10 µM [13]: 90.8%

CC(C)[C@@]12C[C@@H](NC(=O)CO)[C@@](C)(O1)[C@@H]1CC[C@@H](C)[C@H]1[C@@H]2OC(=O)/C=C/C1CCCCC1
growth at 10 µM [1]: 86.3%
GI50 [14]: > 44.7 µM
CC50 [14, 22]: > 44.7 µM
TGI ([14]; read-out: pTGI (converted)): > 44.7 µM
GI50 (SK-MEL-28): > 44.7 µM
LC50 (SK-MEL-28): > 44.7 µM
TGI (SK-MEL-28; read-out: pTGI (converted)): > 44.7 µM
growth at 10 µM [2]: 110%
growth at 10 µM [3]: 134%
GI50 (MDA-MB-435): > 44.7 µM
LC50 (MDA-MB-435): > 44.7 µM
TGI (MDA-MB-435; read-out: pTGI (converted)): > 44.7 µM
growth at 10 µM [4]: 86.1%
GI50 [15]: > 44.7 µM
LC50 [15]: > 44.7 µM
TGI ([15]; read-out: pTGI (converted)): > 44.7 µM
GI50 (CCRF-CEM [16]): > 44.7 µM
CC50 (CCRF-CEM [16]; [22]): > 44.7 µM
TGI (CCRF-CEM [16]; read-out: pTGI (converted)): > 44.7 µM
GI50 [17]: > 44.7 µM
CC50 [17, 22]: > 44.7 µM
TGI ([17]; read-out: pTGI (converted)): > 44.7 µM
growth at 10 µM [5]: 106%
GI50 [18]: > 44.7 µM
CC50 [18, 22]: > 44.7 µM
TGI ([18]; read-out: pTGI (converted)): > 44.7 µM
GI50 [19]: > 44.7 µM
LC50 (concentration causing 50% net cell kill) [19]: > 44.7 µM
TGI ([19]; read-out: pTGI (converted)): > 44.7 µM
growth at 10 µM [7]: 102%
growth at 10 µM [8]: 106%
GI50 (HT-29): > 44.7 µM
LC50 (HT-29): > 44.7 µM
TGI (HT-29; read-out: pTGI (converted)): > 44.7 µM
GI50 (NCI-H322M): > 44.7 µM
LC50 (NCI-H322M): > 44.7 µM
TGI (NCI-H322M; read-out: pTGI (converted)): > 44.7 µM
GI50 (K562): > 44.7 µM
CC50 (K562; [22]): > 44.7 µM
TGI (K562; read-out: pTGI (converted)): > 44.7 µM
growth at 10 µM [9]: 111%
growth at 10 µM [10]: 120%
growth at 10 µM (A498): 41%
growth at 10 µM [11]: 109%
growth at 10 µM (ACHN): 99.9%
GI50 [20]: > 44.7 µM
LC50 [20]: > 44.7 µM
TGI ([20]; read-out: pTGI (converted)): > 44.7 µM
growth at 10 µM (CCRF-CEM [12]): 128%
GI50 [21]: > 44.7 µM
CC50 [21, 22]: > 44.7 µM
TGI ([21]; read-out: pTGI (converted)): > 44.7 µM
GI50 (T47D): > 44.7 µM
CC50 (T47D; [22]): > 44.7 µM
TGI (T47D; read-out: pTGI (converted)): > 44.7 µM
growth at 10 µM (NCI-H460): 103%
growth at 10 µM [13]: 108%
